pEC50: −log10 of the molar value.
Experiments:
P388 [1] = experiment: Antitumor activity against mouse P388 cells allografted in mouse assessed as increase in survival time at 200 mg/kg, po q4d administered on days 5, 9 and 13 relative to control; format: functional
How it was run: (§1)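 P388 leukemia cells were injected ip into mice on day 0, and the tumor was allowed to advance before dosing on days 5, 9 and 13. Read-out is the survival time of treated relative to control mice (T/C, %), with ≥125% required for activity. Each value comes from a single test.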

L1210 [2] = experiment: Inhibition of RNA synthesis in mouse L1210 cells assessed as inhibition of [3H]uridine incorporation; format: functional; settings: read-out: ED50 (the source's name)
How it was run: (§2)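 L1210 leukemia cells in culture. Incorporation of [3H]thymidine (DNA) or [3H]uridine (RNA) was measured, and the dose giving 50% inhibition (ED50) was reported. Follows a previously described procedure, with 1% Me2SO added for some compounds.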

[3] = Binding affinity to DNA (unknown origin) assessed as DNA interaction by measuring change in melting temperature
How it was run: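 Thermal denaturation (melting temperature) shift of DNA in solution, read as ΔTm in °C. Buffer was 0.010 M phosphate, pH 7.0, with 10^-5 M EDTA plus 5% Me2SO to solubilize the compounds. Other steps followed a previously described method.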

L1210 [4] = experiment: Inhibition of DNA synthesis in mouse L1210 cells assessed as inhibition of [3H]thymidine incorporation; format: functional; settings: read-out: ED50 (the source's name); how it was run: as §2
P388 [5] = experiment: Antitumor activity against mouse P388 cells allografted in mouse assessed as increase in survival time at 6.25 mg/kg, po qd administered from day 1 to day 9 relative to control; format: functional
P388 [6] = experiment: Antitumor activity against mouse P388 cells allografted in mouse assessed as increase in survival time at 50 mg/kg, po q4d administered on days 5, 9 and 13 relative to control; format: functional; how it was run: as §1
P388 [7] = experiment: Antitumor activity against mouse P388 cells allografted in mouse assessed as increase in survival time at 1 mg/kg, po q4d administered on days 5, 9 and 13 relative to control; format: functional; how it was run: as §1
P388 [8] = experiment: Antitumor activity against mouse P388 cells allografted in mouse assessed as increase in survival time at 0.78 mg/kg, po qd administered from day 1 to day 9 relative to control; format: functional
P388 [9] = experiment: Antitumor activity against mouse P388 cells allografted in mouse assessed as increase in survival time at 2 mg/kg, po q4d administered on days 5, 9 and 13 relative to control; format: functional; how it was run: as §1

Compound | T/C (P388 [1]) [%] | pEC50 (L1210 [2]) | ΔTm [3] [°C] | pEC50 (L1210 [4]) | T/C (P388 [5]) [%] | T/C (P388 [6]) [%] | T/C (P388 [7]) [%] | T/C (P388 [8]) [%] | T/C (P388 [9]) [%]
COc1cccc2c1C(=O)c1c(O)c3c(c(O)c1C2=O)C[C@@](O)(C(C)=O)C[C@@H]3SCCN.Cl | 109 | 5.40 | 6.3 | 5.22 | – | – | – | – | –
COc1cccc2c1C(=O)c1c(O)c3c(c(O)c1C2=O)C[C@@](O)(C(C)=O)C[C@@H]3OC(=O)CCN.Cl | – | 5.22 | 1 | 5.10 | 126 | 116 | – | – | –
COc1cccc2c1C(=O)c1c(O)c3c(c(O)c1C2=O)C[C@@](O)(C(C)=O)C[C@@H]3OCCN.Cl | – | 6.00 | 8.2 | 5.70 | – | 112 | – | – | –
COc1cccc2c1C(=O)c1c(O)c3c(c(O)c1C2=O)C[C@@](O)(C(=O)CO)C[C@@H]3O[C@H]1C[C@H](N)[C@H](O)[C@H](C)O1 [DOXORUBICIN] | – | 6.15 | 13.6 | 5.70 | – | – | 130 | 197 | –
COc1cccc2c1C(=O)c1c(O)c3c(c(O)c1C2=O)C[C@@](O)(C(C)=O)C[C@@H]3O[C@H]1C[C@H](N)[C@H](O)[C@H](C)O1.Cl [DAUNORUBICIN HYDROCHLORIDE] | – | 6.52 | 11.2 | 6.40 | – | – | – | 160 | 133

— ChEMBL document CHEMBL3244343, “7-(Aminoethyl) ether and thioether of daunomycinone” (1979)
